One assay has as its system ZR-75-1. In words: Inhibitory concentration in ZR-75-1 cells. The note with it: Homo sapiens. The class given is functional, cell-based. In a few lines:
(§1)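 XTT viability: MCF7 grown in DMEM/10% FBS with 10^-10 M insulin, 1 mM pyruvate, glutamine; ZR75-1 in RPMI/10% FBS with HEPES, 1 mM pyruvate, glutamine. 1000 cells/well seeded in triplicate, compounds at final 0, 1, 10 and 100 µM for 3 days. Then XTT (1 mg/mL) with 0.025 mM PMS added for 4 h. OD450 read, blank wells subtracted.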

Another assay deals with MCF7S. In words: Inhibitory concentration in MCF-7 cells. The class given is functional, cell-based. To be noted: Homo sapiens. In a few lines:
as §1

Another assay addresses Bcl-2-like protein 1 (Homo sapiens, UniProt Q07817). Description: Inhibitory concentration against Bcl-xl.
Another assay has as its system HeLa. In words: Inhibitory concentration in HeLa cells. The class given is functional, cell-based. The note with it: Homo sapiens. In outline: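 HeLa viability assay. Low-passage HeLa (passage 10–20) treated with compounds at 0, 1, 3, 10 and 100 µM; viability read out. Values given as mean with standard deviation, n = 4.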

Each structure is given as a SMILES string.

Chain of Bcl-2-like protein 1 (Q07817 whole entry): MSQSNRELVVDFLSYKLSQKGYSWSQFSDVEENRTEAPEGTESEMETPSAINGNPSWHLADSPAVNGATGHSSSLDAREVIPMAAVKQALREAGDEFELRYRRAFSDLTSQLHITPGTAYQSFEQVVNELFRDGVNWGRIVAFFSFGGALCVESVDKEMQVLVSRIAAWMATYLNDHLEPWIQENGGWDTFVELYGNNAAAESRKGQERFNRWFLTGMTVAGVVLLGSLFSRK

By IC50 is commonly meant the concentration that inhibits the measured activity by half. High values mean a need for much substance, low ones inhibition by little substance. `Cc1cc2c(C(C)C)c(O)c(O)c(C=O)c2c(O)c1-c1c(C)cc2c(C(C)C)c(O)c(O)c(C=O)c2c1O` [GOSSYPOL]: the figures for the half-maximal inhibitory concentration (IC50) in the assay on ZR-75-1, in the assay on MCF7S and at Bcl-2-like protein 1 were 8.4 µM, 13.2 µM and 0.5 µM, respectively.

Take `O=c1c(O)cccc2cc(O)c(O)c(O)c12` [PURPUROGALLIN]: the IC50 with HeLa is 6.5 µM.

Regarding `COc1c(O)cc2cccc(OC)c(=O)c2c1OC`, the IC50 with HeLa is above 100 µM.

With `COc1cc2cccc(OC)c(=O)c2c(OC)c1OC`, in the assay with HeLa, the concentration for half-maximal inhibition (IC50) is above 100 µM.

Take `CCOC(=O)c1cc(O)c(=O)c2cc(O)c(O)cc2c1`: the results for the IC50 in the assay with ZR-75-1 and in the assay on HeLa were 50 µM and 51.5 µM, respectively.

In turn, `O=C(O)c1cc(O)c(=O)c2cc(O)c(O)cc2c1` registered an IC50 in the assay with HeLa of 22.9 µM.

`COC(=O)c1cc(O)c(=O)c2cc(O)c(O)cc2c1`: the IC50 in the assay on HeLa was 30 µM.

The values above are taken from ChEMBL document CHEMBL1144902, “Discovery, characterization, and structure-activity relationships studies of proapoptotic polyphenols targeting B-cell lymphocyte/leukemia-2 proteins” (J Med Chem, 2003).
